Source: article PMC4703501 (Leukemia, 2015)

Key:
HeLa cells = experiment: TNF-α induced p65 NF-kB phosphorylation western blot; format: cell-based, human; conditions: 5ng/ml TNF-α for 5 min after treatment
Summary of the method: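 Positive-control system: HeLa cells were pretreated with test compound, then stimulated with 5ng/ml TNF-α for 5 min. Phospho-p65 NF-kB was assessed by western blot of whole-cell extracts.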

[1] = test system: Granta 519 and Z138 cell lines; experiment: MAP kinase pathway; format: cell-based, human; conditions: 24 hrs
mantle cell lymphoma = conditions: refractory or relapsed MCL patients; cited from earlier work

Nc1ccc2ncnc(NCCc3ccc(Oc4ccccc4)cc3)c2c1 [QNZ]
phosphorylation status of p65 (HeLa cells): strong inhibition

N#CC(=C(/N)Sc1ccccc1N)/C(C#N)=C(/N)Sc1ccccc1N [U0126]
phosphorylation status of MEK or ERK kinases [1]: potently inhibited

C=CC(=O)N1CCC[C@@H](n2nc(-c3ccc(Oc4ccccc4)cc3)c3c(N)ncnc32)C1 [Ibrutinib]
patients with complete remission (mantle cell lymphoma): approximately 21%
